Assay results: ChEMBL document CHEMBL2034980, “N⁴-Phenyl-substituted 2-acetylpyridine thiosemicarbazones: cytotoxicity against human tumor cells, structure-activity relationship studies and investigation on the mechanism of action” (Bioorg Med Chem, 2012)

Assays:
MCF7 = assay: Cytotoxicity against human MCF7 cells after 48 hrs by MTT assay; format: functional, cell-based; details: MCF7, 48 h
How it was run: (§1)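 MTT assay. Cells were grown in DMEM with 10% FBS and penicillin/streptomycin at 37 °C under 5% CO2, seeded at 1–2×10^3 cells/well and treated 12 h later with 1×10^-12 to 1×10^-5 M ([…] from DMSO stock, final DMSO <0.5%) for 48 h. MTT was added at 0.5 mg mL⁻¹, formazan dissolved in DMSO and read at 570 nm. IC50 is the concentration giving 50% cytotoxicity. Quadruplicates, ≥3 independent experiments.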

T98G = assay: Cytotoxicity against human T98G cells expressing mutant p53 after 48 hrs by MTT assay; format: functional, cell-based; how it was run: as §1
[1] = Cytotoxicity against human U87 cells expressing wild-type p53 after 48 hrs by MTT assay; format: functional, cell-based, U-87MG ATCC; details: U-87 MG; how it was run: as §1

SMILES	IC50 (MCF7; read-out: pIC50 (converted))	IC50 (T98G; read-out: pIC50 (converted))	IC50 ([1]; read-out: pIC50 (converted))	IC50 (MCF7; read-out: IC50)	IC50 (T98G; read-out: IC50)	IC50 ([1]; read-out: IC50)
C/C(=N\NC(=S)Nc1ccc(Cl)cc1)c1ccccn1	8.49 nM	5.9 nM	1.7 nM	–	–	–
C/C(=N\NC(=S)Nc1cccc([N+](=O)[O-])c1)c1ccccn1	38 nM	140 nM	69 nM	–	–	–
C/C(=N/NC(=S)Nc1ccccc1Cl)c1ccccn1	0.16 nM	1.1 nM	2.6 nM	–	–	–
C/C(=N/NC(=S)Nc1ccc(Cl)cc1)c1ccccn1	8.49 nM	5.9 nM	1.7 nM	–	–	–
COc1cc([C@@H]2c3cc4c(cc3[C@@H](O[C@@H]3O[C@@H]5CO[C@@H](C)O[C@H]5[C@H](O)[C@H]3O)[C@H]3COC(=O)[C@H]23)OCO4)cc(OC)c1O [ETOPOSIDE]	–	–	–	480 nM	460 nM	620 nM
C/C(=N/NC(=S)Nc1cccc([N+](=O)[O-])c1)c1ccccn1	38 nM	140 nM	69 nM	–	–	–
C/C(=N\NC(=S)Nc1ccccc1[N+](=O)[O-])c1ccccn1	5.7 nM	6.61 nM	4.3 nM	–	–	–
C/C(=N/NC(=S)Nc1ccccc1)c1ccccn1	0.18 nM	6.81 nM	1.4 nM	–	–	–
C/C(=N\NC(=S)Nc1cccc(F)c1)c1ccccn1	8.99 nM	12 nM	18 nM	–	–	–
C/C(=N/NC(=S)Nc1ccccc1F)c1ccccn1	0.39 nM	3.1 nM	5 nM	–	–	–
C/C(=N/NC(=S)Nc1cccc(I)c1)c1ccccn1	45 nM	61 nM	83.9 nM	–	–	–
C/C(=N/NC(=S)Nc1ccc(I)cc1)c1ccccn1	6.61 nM	64 nM	59 nM	–	–	–
C/C(=N\NC(=S)Nc1ccccc1Cl)c1ccccn1	0.16 nM	1.1 nM	2.6 nM	–	–	–
C/C(=N/NC(=S)Nc1ccccc1I)c1ccccn1	4.1 nM	8.09 nM	6.1 nM	–	–	–
C/C(=N\NC(=S)Nc1ccc([N+](=O)[O-])cc1)c1ccccn1	52 nM	140 nM	160 nM	–	–	–
